Here are results for eleven molecules from ChEMBL document CHEMBL1806437, “Design, synthesis and antileishmanial in vitro activity of new series of chalcones-like compounds: a molecular hybridization approach” (Bioorg Med Chem, 2011).

One test concerns Leishmania amazonensis. Briefly: Antileishmanial activity against Leishmania amazonensis MHOM/IFLA/BR/67/PH8 promastigotes after 72 hrs by cell counting using Neubauer chamber. The test is classed as functional, organism-based. The note with it: MHOM/IFLA/BR/67/PH8, 72 h. The essentials: (§1)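 Log-phase promastigotes seeded at 1 × 10⁶ parasites/mL in Schneider's Drosophila medium with 20% FBS, streptomycin and penicillin (100 U/mL), 26 °C, with or without a range of compound concentrations; Glucantime and amphotericin B as reference controls. At 72 h cells fixed in citric acid/NaCl/formalin isotonic solution and counted microscopically; IC50/72 h by probit regression.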

The test system of a further test is Leishmania chagasi. Briefly: Antileishmanial activity against Leishmania chagasi MCAN/BR/99/JP15 promastigotes after 72 hrs by cell counting using Neubauer chamber. The test is classed as functional, organism-based. Conditions: MCAN/BR/99/JP15, 72 h. The essentials: as §1

SMILES strings stand for the structures. pIC50: −log10 of the molar value.

Regarding `C=C(C(=O)Oc1ccccc1C(=O)OC)C(O)c1cccnc1` (configuration not stated), the pIC50 – broadly, −log10 of the IC50, conventionally taken in molar units – was 4.51 with Leishmania amazonensis and 4.41 in the test on Leishmania chagasi.
With `C=C(C(=O)Oc1ccccc1C(=O)OC)C(O)c1ccc2ccccc2c1` (configuration not stated), the pIC50 with Leishmania amazonensis was 5.05; in the test on Leishmania chagasi, 4.38.
The corresponding values for `C=C(C(=O)Oc1ccccc1C(=O)OC)C(O)c1ccccc1[N+](=O)[O-]` (configuration not stated) are 5.12 and 4.99.
As to `C[C@@H]1[C@H](O)[C@@H](C)/C=C/C=C/C=C/C=C/C=C/C=C/C=C/[C@H](O[C@@H]2O[C@H](C)[C@@H](O)[C@H](N)[C@@H]2O)C[C@@H]2O[C@](O)(C[C@@H](O)C[C@@H](O)[C@H](O)CC[C@@H](O)C[C@@H](O)CC(=O)O[C@H]1C)C[C@H](O)[C@H]2C(=O)O` [AMPHOTERICIN B], the pIC50 is 6.92 in the test with Leishmania amazonensis and 6.16 in the test with Leishmania chagasi.
In the case of `C=C(CCC(=O)Oc1ccccc1C(=O)OC)C(=O)Oc1ccccc1C(=O)OC`, the pIC50 in the test with Leishmania amazonensis was 4.65; with Leishmania chagasi it was 4.31.
Take `COC(=O)c1ccccc1O` [METHYL SALICYLATE]: the pIC50 is 3.64 with Leishmania amazonensis and 3.58 in the test with Leishmania chagasi.
`C=C(C(=O)Oc1ccccc1C(=O)OC)C(O)c1ccc(Br)cc1` (configuration not stated): the pIC50 in the test with Leishmania amazonensis is 4.66; with Leishmania chagasi, 4.37.
As to `C=C(C(=O)Oc1ccccc1C(=O)OC)C(O)c1ccc([N+](=O)[O-])cc1` (configuration not stated), the pIC50 in the test with Leishmania amazonensis was 4.95; in the test on Leishmania chagasi it was 4.24.
The corresponding values for `C=C(C(=O)Oc1ccccc1C(=O)OC)C(O)c1cccc([N+](=O)[O-])c1` (configuration not stated) are 4.64 and 4.39.
Turning to `C=C(C(=O)Oc1ccccc1C(=O)OC)C(O)c1ccncc1` (configuration not stated), the pIC50 in the test with Leishmania amazonensis is 4.62; with Leishmania chagasi, 4.48.
`C=CC(=O)Oc1ccccc1C(=O)OC` [METHYL SALICYLATE ACRYLIC ESTER]: the pIC50 is 3.96 in the test on Leishmania amazonensis and 3.93 in the test with Leishmania chagasi.
